Test results taken from ChEMBL document CHEMBL1140927, “Discovery of N-(3-fluorophenyl)-1-[(4-([(3S)-3-methyl-1-piperazinyl]methyl)phenyl)acetyl]-4-piperidinamine (GSK962040), the first small molecule motilin receptor agonist clinical candidate” (J Med Chem, 2009).

Experiments:
Motilin receptor [1] = biological target: T1, Motilin receptor (Homo sapiens, UniProt O43193); test: Agonist activity at human recombinant motilin receptor expressed in CHO cells assessed as increase in intracellular calcium by FLIPR assay; format: functional, cell-based
Outline: (§1)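 CHO-K1 cells stably transfected with human motilin receptor, grown in DMEM/HamF-12 with 10% FBS, 2 mM GlutaMAX, 1 mg/mL Geneticin; seeded 10 000 cells/well, 24 h. Loaded with Fluo 4 (2.5 µM) in Tyrodes with probenecid, 1 h at 37.5 °C. Compound top final 12 µM, 1-in-4 dilutions; fluorescence read over 1 min; max change over baseline, four-parameter logistic fit; intrinsic activity = curve maximum relative to motilin maximum.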

Motilin receptor [2] = biological target: T1, Motilin receptor; test: Intrinsic activity at human recombinant motilin receptor expressed in CHO cells relative to motilin; format: cell-based; outline: as §1
[3] = Half life in rabbit gastric antrum native tissue at 0.3 uM; format: ADME, tissue-based, Oryctolagus cuniculus, Stomach
Stomach [4] = test: Potentiation of electric field stimulated-rabbit gastric antrum contraction at 0.3 uM; format: functional, Oryctolagus cuniculus
Outline: (§2)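 Isolated native rabbit gastric antrum tissue. Cholinergic contractions are evoked by electrical field stimulation (EFS), and compound is added at the stated concentration. The read-out is % potentiation of EFS-evoked contractions, n = 4-8.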

Stomach [5] = test: Potentiation of electric field stimulated-rabbit gastric antrum contraction at 0.1 uM; format: functional, Oryctolagus cuniculus; outline: as §2
Stomach [6] = test: Potentiation of electric field stimulated-rabbit gastric antrum contraction at 1 uM; format: functional, Oryctolagus cuniculus; outline: as §2
Rattus norvegicus = test: AUC (0 to t) in Sprague-Dawley rat at 5 mg/kg, po; format: ADME, organism-based, Plasma; design: dose 5 mg/kg, route oral; conditions: in vivo
Outline: (§3)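 Male Sprague-Dawley rats (n = 3), HCl salt suspended in 1% w/v methylcellulose at 1 mg free base/mL, oral gavage 5 mL/kg for 5 mg free base/kg; serial blood up to 12 h (8 h in a second study); diluted blood analysed by LC/MS/MS, LLQ 5 ng/mL.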

[7] = biological target: Growth hormone secretagogue receptor type 1 (Homo sapiens, UniProt Q92847); test: Agonist activity at human Ghrelin receptor; format: functional
Cytochrome P450 3A4 [8] = biological target: T2, Cytochrome P450 3A4 (Homo sapiens, UniProt P08684); test: Inhibition of human CYP3A4 expressed in Escherichia coli using diethoxyfluorescein substrate assessed as decrease in enzyme activity by time dependent inhibition assay; format: ADME; design: unit not given here
[9] = Protein binding in rat plasma; format: ADME, cell-free; conditions: read-out: PPB (converted)
Cytochrome P450 2D6 = Cytochrome P450 2D6 (Homo sapiens, UniProt P10635); test: Inhibition of human CYP2D6; format: ADME
[10] = Cmax in Sprague-Dawley rat at 5 mg/kg, po; format: ADME, organism-based; design: dose 5 mg/kg, route oral; conditions: in vivo; outline: as §3
[11] = Oral bioavailability in Sprague-Dawley rat; format: ADME, organism-based; conditions: in vivo
Outline: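 Male Sprague-Dawley rats (n = 3), two study days 2 days apart: 1 h IV infusion of 1 mg free base/kg in 0.9% saline (0.2 mg/mL, 5 mL/kg/h), then oral gavage 5 mg free base/kg in 1% methylcellulose; serial blood up to 12 h; LC/MS/MS, LLQ 5 ng/mL.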

Cytochrome P450 2C9 = Cytochrome P450 2C9 (Homo sapiens, UniProt P11712); test: Inhibition of human CYP2C9; format: ADME
[12] = biological target: Voltage-gated inwardly rectifying potassium channel KCNH2 (Homo sapiens, UniProt Q12809); test: Binding affinity to human ERG
Stomach [13] = test: Potentiation of electric field stimulated-rabbit gastric antrum contraction at 3 uM; format: functional, Oryctolagus cuniculus
Outline: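 Isolated rabbit gastric antrum; cholinergic contractions evoked by electrical field stimulation, compound response expressed as % potentiation of EFS-evoked contraction, n = 4-8.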

[14] = Half life in rabbit gastric antrum native tissue at 3 uM; format: ADME, tissue-based, Oryctolagus cuniculus, Stomach
[15] = Oral bioavailability in Beagle dog; format: ADME, organism-based, Canis lupus familiaris; conditions: in vivo
Outline: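 Three dogs, two study days 7 days apart: 1 h IV infusion of 2 mg free base/kg in 0.9% saline (0.4 mg/mL, 5 mL/kg/h), then same dogs oral gavage 5 mg free base/kg in 1% methylcellulose (1 mg/mL, 5 mL/kg); serial blood up to 30 h; LC/MS/MS, LLQ 5 ng/mL.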

Cytochrome P450 2C19 = Cytochrome P450 2C19 (Homo sapiens, UniProt P33261); test: Inhibition of human CYP2C19; format: ADME
Cytochrome P450 1A2 = biological target: T3, Cytochrome P450 1A2 (Homo sapiens, UniProt P05177); test: Inhibition of human CYP1A2; format: ADME
T3 sequence (P05177 whole entry): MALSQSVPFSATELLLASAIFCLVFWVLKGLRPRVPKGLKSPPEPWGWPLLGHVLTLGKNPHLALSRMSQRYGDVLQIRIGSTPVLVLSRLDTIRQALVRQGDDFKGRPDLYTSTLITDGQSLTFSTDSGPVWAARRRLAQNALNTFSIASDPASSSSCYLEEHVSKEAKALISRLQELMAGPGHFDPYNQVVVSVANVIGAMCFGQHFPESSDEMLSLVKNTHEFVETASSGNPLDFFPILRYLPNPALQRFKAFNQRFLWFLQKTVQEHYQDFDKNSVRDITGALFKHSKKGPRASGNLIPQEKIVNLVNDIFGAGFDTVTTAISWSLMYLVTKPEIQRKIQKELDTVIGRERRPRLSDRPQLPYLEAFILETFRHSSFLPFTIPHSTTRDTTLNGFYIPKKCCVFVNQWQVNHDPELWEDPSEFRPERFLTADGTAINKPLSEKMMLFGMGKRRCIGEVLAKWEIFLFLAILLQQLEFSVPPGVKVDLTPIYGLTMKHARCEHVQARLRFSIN

[16] = Protein binding in human plasma; format: ADME, cell-free; conditions: read-out: PPB (converted)
[17] = Tmax in Sprague-Dawley rat at 5 mg/kg, po; format: ADME, organism-based; design: dose 5 mg/kg, route oral; conditions: in vivo; outline: as §3
[18] = Aqueous solubility of the compound; format: physicochemical; conditions: aqueous medium
Cytochrome P450 3A4 [19] = biological target: T2, Cytochrome P450 3A4; test: Inhibition of human CYP3A4 expressed in Escherichia coli using diethoxyfluorescein substrate by time dependent inhibition assay; format: ADME
Cytochrome P450 3A4 [20] = biological target: T2, Cytochrome P450 3A4; test: Inhibition of human CYP3A4 expressed in Escherichia coli using diethoxyfluorescein substrate measured in 0 to 5 mins by time dependent inhibition assay; format: ADME
Cytochrome P450 3A4 [21] = biological target: T2, Cytochrome P450 3A4; test: Inhibition of human CYP3A4 expressed in Escherichia coli using diethoxyfluorescein substrate measured in 25 to 30 mins by time dependent inhibition assay; format: ADME
Cytochrome P450 3A4 [22] = biological target: T2, Cytochrome P450 3A4; test: Inhibition of human CYP3A4 expressed in Escherichia coli using 7BQ substrate by time dependent inhibition assay; format: ADME

T2 sequence (P08684 whole entry): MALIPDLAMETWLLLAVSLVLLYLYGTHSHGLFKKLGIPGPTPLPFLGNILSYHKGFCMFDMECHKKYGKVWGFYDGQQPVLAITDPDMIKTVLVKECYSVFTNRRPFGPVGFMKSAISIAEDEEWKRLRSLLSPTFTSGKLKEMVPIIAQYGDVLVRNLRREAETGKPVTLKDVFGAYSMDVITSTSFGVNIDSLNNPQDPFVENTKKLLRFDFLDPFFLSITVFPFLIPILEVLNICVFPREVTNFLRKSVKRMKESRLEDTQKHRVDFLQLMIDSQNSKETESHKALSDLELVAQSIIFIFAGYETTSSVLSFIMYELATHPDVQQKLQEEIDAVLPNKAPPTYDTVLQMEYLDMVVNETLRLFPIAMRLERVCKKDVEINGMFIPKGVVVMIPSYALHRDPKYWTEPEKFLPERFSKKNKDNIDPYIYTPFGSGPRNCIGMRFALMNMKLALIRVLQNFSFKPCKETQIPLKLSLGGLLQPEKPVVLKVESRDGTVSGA
T1 sequence (O43193 whole entry): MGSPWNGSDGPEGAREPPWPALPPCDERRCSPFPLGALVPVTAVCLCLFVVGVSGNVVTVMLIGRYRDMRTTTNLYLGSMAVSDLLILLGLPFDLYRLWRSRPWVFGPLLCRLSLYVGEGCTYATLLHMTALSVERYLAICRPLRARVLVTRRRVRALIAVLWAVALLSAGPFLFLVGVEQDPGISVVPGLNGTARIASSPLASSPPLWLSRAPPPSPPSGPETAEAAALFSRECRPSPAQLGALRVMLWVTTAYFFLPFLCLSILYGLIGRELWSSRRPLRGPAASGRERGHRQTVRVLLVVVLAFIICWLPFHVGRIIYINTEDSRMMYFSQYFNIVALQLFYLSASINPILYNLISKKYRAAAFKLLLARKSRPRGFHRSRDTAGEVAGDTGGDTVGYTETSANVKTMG
Sequence of Growth hormone secretagogue receptor type 1 (Q92847 whole entry): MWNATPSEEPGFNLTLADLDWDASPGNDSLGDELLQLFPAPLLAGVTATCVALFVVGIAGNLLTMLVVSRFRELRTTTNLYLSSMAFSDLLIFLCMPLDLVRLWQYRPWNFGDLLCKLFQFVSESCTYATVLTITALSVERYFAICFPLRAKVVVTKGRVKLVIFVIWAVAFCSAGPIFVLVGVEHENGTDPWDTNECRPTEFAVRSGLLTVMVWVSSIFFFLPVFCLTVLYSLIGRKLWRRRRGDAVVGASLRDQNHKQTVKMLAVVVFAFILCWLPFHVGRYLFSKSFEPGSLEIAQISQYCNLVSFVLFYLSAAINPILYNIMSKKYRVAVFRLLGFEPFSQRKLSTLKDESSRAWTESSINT
Sequence of Cytochrome P450 2C19 (P33261 whole entry): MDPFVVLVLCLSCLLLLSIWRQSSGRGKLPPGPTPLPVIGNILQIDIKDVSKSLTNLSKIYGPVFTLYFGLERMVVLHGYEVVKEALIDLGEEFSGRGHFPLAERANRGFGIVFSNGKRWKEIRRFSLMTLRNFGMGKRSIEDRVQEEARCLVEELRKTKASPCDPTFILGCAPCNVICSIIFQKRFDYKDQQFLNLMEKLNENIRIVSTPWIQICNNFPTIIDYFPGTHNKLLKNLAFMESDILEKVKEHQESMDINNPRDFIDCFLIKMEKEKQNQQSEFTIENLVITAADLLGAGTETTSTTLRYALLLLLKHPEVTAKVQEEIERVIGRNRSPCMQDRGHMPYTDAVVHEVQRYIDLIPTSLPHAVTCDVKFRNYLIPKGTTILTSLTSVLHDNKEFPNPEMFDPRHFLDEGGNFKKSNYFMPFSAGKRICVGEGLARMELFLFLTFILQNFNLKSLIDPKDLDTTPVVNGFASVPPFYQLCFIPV
Sequence of Voltage-gated inwardly rectifying potassium channel KCNH2 (Q12809 whole entry): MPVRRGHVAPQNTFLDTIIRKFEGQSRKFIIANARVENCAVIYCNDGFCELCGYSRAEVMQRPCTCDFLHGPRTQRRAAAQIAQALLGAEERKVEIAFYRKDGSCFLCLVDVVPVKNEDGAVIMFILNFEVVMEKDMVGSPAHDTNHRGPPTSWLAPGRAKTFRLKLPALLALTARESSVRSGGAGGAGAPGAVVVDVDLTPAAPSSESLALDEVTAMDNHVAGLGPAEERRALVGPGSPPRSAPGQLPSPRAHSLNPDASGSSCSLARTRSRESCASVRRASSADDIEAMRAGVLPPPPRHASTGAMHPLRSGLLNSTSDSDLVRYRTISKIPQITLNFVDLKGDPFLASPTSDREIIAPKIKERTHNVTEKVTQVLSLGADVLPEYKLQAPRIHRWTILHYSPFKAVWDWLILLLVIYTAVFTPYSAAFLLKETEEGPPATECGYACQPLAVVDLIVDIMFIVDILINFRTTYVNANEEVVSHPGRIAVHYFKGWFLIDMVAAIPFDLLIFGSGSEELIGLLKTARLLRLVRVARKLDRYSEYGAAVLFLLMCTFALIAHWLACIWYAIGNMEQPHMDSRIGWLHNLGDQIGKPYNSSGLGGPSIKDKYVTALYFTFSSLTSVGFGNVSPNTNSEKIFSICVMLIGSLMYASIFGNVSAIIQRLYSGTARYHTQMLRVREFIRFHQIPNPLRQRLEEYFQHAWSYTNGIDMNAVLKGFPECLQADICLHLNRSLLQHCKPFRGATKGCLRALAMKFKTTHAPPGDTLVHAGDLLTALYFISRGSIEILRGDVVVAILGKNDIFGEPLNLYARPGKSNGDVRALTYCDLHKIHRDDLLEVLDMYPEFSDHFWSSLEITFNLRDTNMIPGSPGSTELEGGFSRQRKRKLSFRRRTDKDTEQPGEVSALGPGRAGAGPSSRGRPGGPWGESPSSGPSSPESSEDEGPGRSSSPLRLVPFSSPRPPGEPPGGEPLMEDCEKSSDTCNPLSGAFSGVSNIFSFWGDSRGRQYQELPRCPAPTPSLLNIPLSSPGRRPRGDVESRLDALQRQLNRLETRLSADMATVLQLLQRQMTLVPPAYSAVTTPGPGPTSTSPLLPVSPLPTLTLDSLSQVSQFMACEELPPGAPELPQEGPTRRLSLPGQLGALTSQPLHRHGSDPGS
Sequence of Cytochrome P450 2D6 (P10635 whole entry): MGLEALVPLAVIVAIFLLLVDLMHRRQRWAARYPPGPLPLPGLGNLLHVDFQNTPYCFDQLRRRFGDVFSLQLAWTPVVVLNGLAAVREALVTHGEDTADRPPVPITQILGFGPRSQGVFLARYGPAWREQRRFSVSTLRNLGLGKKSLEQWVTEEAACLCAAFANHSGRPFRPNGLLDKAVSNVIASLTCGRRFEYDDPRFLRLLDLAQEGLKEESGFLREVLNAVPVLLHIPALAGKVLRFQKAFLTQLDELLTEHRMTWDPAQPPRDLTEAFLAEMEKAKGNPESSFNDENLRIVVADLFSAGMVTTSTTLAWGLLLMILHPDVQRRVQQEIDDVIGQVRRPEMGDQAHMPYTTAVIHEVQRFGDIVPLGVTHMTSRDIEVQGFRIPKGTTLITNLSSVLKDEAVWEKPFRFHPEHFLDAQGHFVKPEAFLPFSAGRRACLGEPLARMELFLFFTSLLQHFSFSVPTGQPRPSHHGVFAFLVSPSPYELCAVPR
Sequence of Cytochrome P450 2C9 (P11712 whole entry): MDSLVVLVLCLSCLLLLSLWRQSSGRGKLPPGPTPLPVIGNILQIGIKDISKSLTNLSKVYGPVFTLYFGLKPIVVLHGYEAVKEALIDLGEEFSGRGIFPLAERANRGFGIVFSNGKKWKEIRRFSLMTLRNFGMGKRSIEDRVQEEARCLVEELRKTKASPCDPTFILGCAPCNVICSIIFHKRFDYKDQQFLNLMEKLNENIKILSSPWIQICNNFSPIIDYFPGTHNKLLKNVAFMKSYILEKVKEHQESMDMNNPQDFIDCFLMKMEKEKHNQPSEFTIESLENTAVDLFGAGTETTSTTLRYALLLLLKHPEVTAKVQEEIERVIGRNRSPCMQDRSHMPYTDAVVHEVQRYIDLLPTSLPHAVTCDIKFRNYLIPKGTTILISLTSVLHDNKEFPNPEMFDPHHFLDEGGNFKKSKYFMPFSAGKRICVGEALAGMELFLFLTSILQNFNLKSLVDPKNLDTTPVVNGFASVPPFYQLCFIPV

SMILES	EC50 (Motilin receptor [1]) [µM]	Intrinsic activity (Motilin receptor [2])	Activity (Stomach [4]) [%]	Activity (Stomach [5]) [%]	Activity (Stomach [6]) [%]	Activity (Cytochrome P450 3A4 [8])	IC50 (Cytochrome P450 3A4 [19]) [µM]	other results
C[C@H]1CN(Cc2ccc(CCC(=O)N3CCC(Nc4ccc(F)cc4)CC3)cc2)CCN1	0.0631	1.2						
CCCC[C@H](NC(=O)[C@H](CCCNC(=N)N)NC(=O)[C@H](CCC(N)=O)NC(=O)[C@H](CC(C)C)NC(=O)[C@H](CCC(=O)O)NC(=O)CNC(=O)[C@H](Cc1ccc(O)cc1)NC(=O)[C@@H](NC(=O)[C@H](Cc1ccccc1)NC(=O)[C@@H](NC(=O)[C@@H]1CCCN1C(=O)[C@@H](NC(=O)[C@@H](N)Cc1ccccc1)C(C)C)[C@@H](C)CC)[C@@H](C)O)C(=O)N[C@@H](CCC(N)=O)C(=O)N[C@@H](CCC(=O)O)C(=O)N[C@@H](CCCCN)C(=O)N[C@@H](CCC(=O)O)C(=O)N[C@@H](CCCNC(=N)N)C(=O)N[C@@H](CC(N)=O)C(=O)N[C@@H](CCCCN)C(=O)NCC(=O)N[C@@H](CCC(N)=O)C(=O)O			740	721				half-life at 0.3 µM [3]: 11.4 min
C[C@H]1CN(Cc2ccc(CC(=O)N3CCC(Nc4cccc(F)c4)CC3)cc2)CCN1 [CAMICINAL]	0.0126		53		108	1.4		AUC (Rattus norvegicus): 12 kg·min/L; EC50 [7]: > 1 µM; fraction unbound [9]: 0.37; IC50 (Cytochrome P450 2D6): 34 µM; Cmax [10]: 400 nM; bioavailability [11]: 48%; IC50 (Cytochrome P450 2C9): > 100 µM; IC50 [12]: 15.8 µM; Activity (Stomach [13]): 248%; half-life at 3 µM [14]: 46.9 min; bioavailability [15]: 51%; IC50 (Cytochrome P450 2C19): > 100 µM; IC50 (Cytochrome P450 1A2): > 100 µM; fraction unbound [16]: 0.17; Tmax [17]: 120 min
C[C@@H]1CN(Cc2ccc(-c3cccnc3C(=O)N3CCC(Nc4ccc(F)cc4)CC3)cc2)C[C@H](C)N1.Cl								solubility [18]: ≥ 1 µg/mL
CC(C(=O)N1CCC(Nc2ccc(F)cc2)CC1)c1ccc(CN2C[C@@H](C)N[C@@H](C)C2)cc1 (some centres undefined)	0.0316	1.1				7.6	8.7	
C[C@H]1CN(Cc2ccc(CC(=O)N3CCC(Nc4cccc(F)c4)CC3)cc2)CCN1.Cl								solubility [18]: > 1 µg/mL
CC[C@H]1OC(=O)[C@H](C)[C@@H](O[C@H]2C[C@@](C)(OC)[C@@H](O)[C@H](C)O2)[C@H](C)[C@@H](O[C@@H]2O[C@H](C)C[C@H](N(C)C)[C@H]2O)[C@](C)(O)C[C@@H](C)C(=O)[C@H](C)[C@@H](O)[C@]1(C)O [ERYTHROMYCIN]		1.3	69	14	189			IC50 (Cytochrome P450 3A4 [20]): 1.9 µM; Activity (Stomach [13]): 490%; half-life at 3 µM [14]: 24 min; IC50 (Cytochrome P450 3A4 [21]): 0.19 µM
C[C@H]1CN(Cc2ccc(CC(=O)N3CCC(Nc4cccc(C#N)c4)CC3)cc2)CCN1	0.00398	1.1	218	98	462	2	36	IC50 (Cytochrome P450 3A4 [22]): 58 µM; AUC (Rattus norvegicus): 2.8 kg·min/L; Cmax [10]: 200 nM; Tmax [17]: 240 min
C[C@@H]1CN(Cc2ccc(CC(=O)N3CCC(Nc4ccc(F)cc4)CC3)cc2)C[C@H](C)N1	0.0398	0.9				2.7	41	IC50 (Cytochrome P450 3A4 [22]): 59 µM
